Source: paper PMC2692502 (Journal of Antimicrobial Chemotherapy, 2009)

Key:
[1] = Study 1: safety and tolerability; format: in vivo, human; settings: Study 1, 6 mg/kg
How it was run: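 Healthy adult volunteers in a randomized, open-label, single-dose, two-period crossover. Each received test compound 6 mg/kg as a 30 min iv infusion and as a 2 min peripheral iv injection by syringe driver, in random order, with a 5-day washout. The investigator graded AEs for relatedness (not, unlikely, possibly, probably related) and severity (mild/moderate/severe). Tabulated AEs were possibly or probably related. Follow-up was 1–11 days post-dose.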

[2] = Study 2: safety and tolerability; format: in vivo, human
How it was run: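 Healthy adults (24 enrolled) were randomized 3:2:1 in a single-blind, placebo-controlled, parallel-group design. Groups received test compound 6 mg/kg, 4 mg/kg or placebo as a 2 min peripheral iv injection by syringe driver, once daily for 7 days. All subjects entered the safety analysis. The investigator graded AEs for relatedness (not, unlikely, possibly, probably) and severity. Tabulated AEs were possibly or probably related. Follow-up was 9–11 days after last dose.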

[3] = Study 2, 4 mg/kg 2 min iv injection once daily for 7 days, n = 8
[4] = Study 2, 6 mg/kg 2 min iv injection once daily for 7 days, n = 12

## CCCCCCCCCC(=O)N[C@@H](Cc1c[nH]c2ccccc12)C(=O)N[C@H](CC(N)=O)C(=O)N[C@@H](CC(=O)O)C(=O)N[C@@H]1C(=O)NCC(=O)N[C@@H](CCCN)C(=O)N[C@@H](CC(=O)O)C(=O)N[C@H](C)C(=O)N[C@@H](CC(=O)O)C(=O)NCC(=O)N[C@H](CO)C(=O)N[C@@H]([C@H](C)CC(=O)O)C(=O)N[C@@H](CC(=O)c2ccccc2N)C(=O)O[C@@H]1C [daptomycin]
[1]; 2 min iv injection group
  local tolerability reaction: mild tenderness: one subject
[1]; 2 min iv injection, n = 16
  Subjects with at least one adverse event possibly or probably related to study drug: Any adverse event: 4 (25) n (%)
  Subjects with related adverse event: Gastrointestinal disorders: 1 (6) n (%)
  Subjects with related adverse event: Infections and infestations: 1 (6) n (%)
  Subjects with related adverse event: Nervous system disorders: 1 (6) n (%)
  Subjects with related adverse event: fatigue: 1 (6) n (%)
  Subjects with related adverse event: headache: 1 (6) n (%)
  Subjects with related adverse event: nausea: 1 (6) n (%)
  Subjects with related adverse event: urinary tract infection: 1 (6) n (%)
[1]; 30 min iv infusion group
  local tolerability reaction: mild tenderness: two subjects
  local tolerability reaction: pain: one subject
[1]; 30 min iv infusion, n = 15
  Subjects with at least one adverse event possibly or probably related to study drug: Any adverse event: 2 (13) n (%)
  Subjects with related adverse event: Gastrointestinal disorders: 0 n (%)
  Subjects with related adverse event: Infections and infestations: 2 (13) n (%)
  Subjects with related adverse event: Nervous system disorders: 0 n (%)
  Subjects with related adverse event: fatigue: 0 n (%)
  Subjects with related adverse event: headache: 0 n (%)
  Subjects with related adverse event: nausea: 0 n (%)
  Subjects with related adverse event: urinary tract infection: 2 (13) n (%)
[1]; both regimens
  serious or severe AEs or deaths: no serious or severe AEs or deaths were reported
  tolerability: well tolerated
[1]; both regimens, 16 subjects
  total AEs reported: 21
[1]; both regimens, of 21 AEs
  AEs of mild severity: Nineteen
[2]; [3]
  Subjects with at least one adverse event possibly or probably related to study drug: Any adverse event: 2 (25) n (%)
  Subjects with related adverse event: Gastrointestinal disorders: 1 (13) n (%)
  Subjects with related adverse event: Infections and infestations: 0 n (%)
  Subjects with related adverse event: Nervous system disorders: 1 (13) n (%)
  Subjects with related adverse event: dizziness: 0 n (%)
  Subjects with related adverse event: dizziness postural: 0 n (%)
  Subjects with related adverse event: flatulence: 1 (13) n (%)
  Subjects with related adverse event: headache: 0 n (%)
  Subjects with related adverse event: lethargy: 1 (13) n (%)
  Subjects with related adverse event: nausea: 0 n (%)
  Subjects with related adverse event: pain in extremity: 1 (13) n (%)
  Subjects with related adverse event: paraesthesia: 0 n (%)
  Subjects with related adverse event: upper respiratory tract infection: 0 n (%)
  subjects with erythema (local injection-site reaction): five subjects
[2]; [4]
  Subjects with at least one adverse event possibly or probably related to study drug: Any adverse event: 3 (25) n (%)
  Subjects with related adverse event: Gastrointestinal disorders: 0 n (%)
  Subjects with related adverse event: Infections and infestations: 0 n (%)
  Subjects with related adverse event: Nervous system disorders: 3 (25) n (%)
  Subjects with related adverse event: dizziness: 1 (8) n (%)
  Subjects with related adverse event: dizziness postural: 1 (8) n (%)
  Subjects with related adverse event: flatulence: 0 n (%)
  Subjects with related adverse event: headache: 1 (8) n (%)
  Subjects with related adverse event: lethargy: 0 n (%)
  Subjects with related adverse event: nausea: 0 n (%)
  Subjects with related adverse event: pain in extremity: 0 n (%)
  Subjects with related adverse event: paraesthesia: 0 n (%)
  Subjects with related adverse event: upper respiratory tract infection: 0 n (%)
  subjects with erythema (local injection-site reaction): two subjects
